Published values pooled from the literature.
Each line is one published result; the experiments were not run side by side.
blaNDM-1: Metallo-beta-lactamase type 2 (blaNDM-1, Klebsiella pneumoniae, UniProt C7C422)
HLA class I histocompatibility antigen, B alpha chain: HLA class I histocompatibility antigen, B alpha chain (Homo sapiens, UniProt P01889)
MGLL: Monoglyceride lipase (MGLL, Homo sapiens, UniProt Q99685)
HTR2C: 5-hydroxytryptamine receptor 2C (HTR2C, Homo sapiens, UniProt P28335)

C[C@H](NC(=O)[C@@H](CCC(=O)O)NC(=O)CN1CCN(CC(=O)O)CCN(CC(=O)O)CCN(CC(=O)O)CC1)C(=O)N[C@@H](Cc1ccc(O)cc1)C(=O)NCC(=O)N[C@@H](Cc1c[nH]c2ccccc12)C(=O)N[C@H](C(=O)N[C@@H](CC(=O)O)C(=O)N[C@@H](Cc1cccc2ccccc12)C(N)=O)c1ccccc1 — IC50 (Gastrin/cholecystokinin type B receptor (CCKBR, Homo sapiens, UniProt P32239); ligand displacement; radioligand): 0.184 µM
CCN(CC)C(=O)N[C@@H]1C[C@@H]2c3cccc4[nH]cc(c34)C[C@H]2N(C)C1 — IC50 (blaNDM-1; enzyme activity; inhibitor): > 30 µM
O=C(Cc1ccccc1)N[C@H](C(=O)O)[C@@H]1N=C(C(=O)O)C(CSC(C(=O)O)c2ccccc2)CS1 (stereo partly shown) — IC50 (blaNDM-1; enzyme activity; inhibitor; absorbance): > 100 µM
CC[C@H](C)[C@H](NC(=O)[C@H](CC(C)C)NC(=O)CN)C(=O)N[C@H](C(=O)N[C@@H](CC(C)C)C(=O)N[C@@H](CO)C(=O)N[C@@H](Cc1ccc(O)cc1)C(=O)N[C@@H](Cc1c[nH]cn1)C(=O)N[C@@H](CC(C)C)C(=O)O)[C@@H](C)O — IC50 (HLA class I histocompatibility antigen, B alpha chain; ligand displacement; radioligand): 14.3 µM
CN(Cc1ccccc1)C(=O)Oc1nsnc1N1CCCCC1 — IC50 (MGLL; enzyme activity; inhibitor): 5.6 µM
CC(C)C[C@H](NC(=O)[C@H](Cc1ccccc1)NC(=O)c1cnccn1)B(O)O — IC50 (Complement C1r subcomponent (Homo sapiens, UniProt P00736); enzyme activity; inhibitor): > 33 µM
COc1nn([C@@H](C)c2ccc(CC(C)C)cc2)c(=O)o1 — IC50 (Fatty-acid amide hydrolase 1 (FAAH, Homo sapiens, UniProt O00519); enzyme activity; inhibitor; cell membranes): 0.011 µM
CC[C@H](C)[C@H](NC(=O)[C@@H]1CCCN1C(=O)[C@@H](NC(=O)[C@H](CC(C)C)NC(=O)[C@H](CCC(N)=O)NC(=O)[C@H](Cc1ccccc1)NC(=O)[C@H](C)NC(=O)[C@@H](N)CCCCN)[C@@H](C)O)C(=O)N[C@@H](C)C(=O)N[C@H](C(=O)O)C(C)C — IC50 (HLA class I histocompatibility antigen, B alpha chain; ligand displacement; radioligand): 8.6 µM
O=C(O)C1CSC(C(=O)O)N1 (stereo not shown) — IC50 (blaNDM-1; enzyme activity; inhibitor; fluorescence): 55 µM
CC[C@H](C)[C@H](NC(=O)[C@H](CCCNC(=N)N)NC(=O)[C@H](CC(C)C)NC(=O)[C@@H](N)Cc1ccccc1)C(=O)N[C@@H](CCCNC(=N)N)C(=O)N1CCC[C@H]1C(=O)N[C@@H](CCCCN)C(=O)O — IC50 (B2 bradykinin receptor (BDKRB2, Homo sapiens, UniProt P30411); ligand displacement; radioligand): 0.14 µM
CC[C@H](C)[C@H](NC(=O)[C@@H](NC(=O)[C@@H](NC(=O)[C@H](CC(N)=O)NC(=O)[C@@H](NC(=O)[C@H](CO)NC(=O)[C@H](CC(N)=O)NC(=O)[C@H](CC(C)C)NC(=O)[C@@H](N)Cc1ccc(O)cc1)[C@@H](C)O)C(C)C)[C@@H](C)O)C(=O)O — IC50 (HLA class I histocompatibility antigen, B alpha chain; ligand displacement; radioligand): 7.93 µM
NC(=O)c1cccc(-c2cccc(OC(=O)NC3CCCCC3)c2)c1 — IC50 (MGLL; enzyme activity; inhibitor; absorbance): > 10 µM
Ic1ccccc1CN[C@@H]1C2CCN(CC2)[C@@H]1C(c1ccccc1)c1ccccc1 (racemic) — IC50 (Substance-P receptor (TACR1, Homo sapiens, UniProt P25103); ligand displacement; radioligand): 0.00725 µM
CSCC[C@H](NC(=O)[C@H](CCC(N)=O)NC(=O)[C@H](C)NC(=O)[C@H](CO)NC(=O)[C@@H](N)CO)C(=O)N[C@@H](CC(N)=O)C(=O)N[C@@H](CC(C)C)C(=O)N[C@@H](CC(N)=O)C(=O)N[C@H](C(=O)N[C@@H](Cc1ccccc1)C(=O)N[C@@H](CC(C)C)C(=O)N[C@@H](CC(N)=O)C(=O)O)[C@@H](C)O — IC50 (1-deoxy-D-xylulose-5-phosphate synthase (dxs, Deinococcus radiodurans, UniProt Q9RUB5); enzyme activity; inhibitor; absorbance; pH 7.6; with preincubation): 49 µM
C[C@H](N)[C@H](O)c1cccc(O)c1 — IC50 (5-hydroxytryptamine receptor 2B (HTR2B, Homo sapiens, UniProt P41595); ligand displacement; radioligand): 7.38 µM
c1ccc(CN(CCN(Cc2ccccn2)Cc2ccccn2)Cc2ccccn2)nc1 — IC50 (blaNDM-1; enzyme activity; inhibitor; fluorescence): 0.644 µM
CC(=O)c1cc(O)c2ccccc2c1O — IC50 (mRNA cap guanine-N(7) methyltransferase (RNMT, Homo sapiens, UniProt O43148); enzyme activity; inhibitor): 63.3 µM
COc1cc(CC(C)N)c(OC)cc1I (racemic) — IC50 (HTR2C; ligand displacement; radioligand): 0.00046 µM
CC(C)[C@H](NC(=O)[C@@H](NC(=O)[C@H](CCCNC(=N)N)NC(=O)[C@H](C)NC(=O)[C@H](C)NC(=O)[C@H](CCC(=O)O)NC(=O)[C@H](CO)NC(=O)[C@H](C)NC(=O)[C@@H](N)Cc1ccccc1)C(C)C)C(=O)O — IC50 (HLA class I histocompatibility antigen, B alpha chain; ligand displacement; radioligand): 8.55 µM
CCCCCNC(=N)N/N=C/c1c[nH]c2ccc(OC)cc12 — IC50 (HTR2C; ligand displacement; radioligand): 0.197 µM
OCC(S)CS (stereo not shown) — IC50 (blaNDM-1; enzyme activity; inhibitor; fluorescence): 4.21 µM
CCCCCCCCCCCCCCC(Br)C(=O)O (stereo not shown) — IC50 (Palmitoyltransferase ZDHHC20 (ZDHHC20, Homo sapiens, UniProt Q5W0Z9); enzyme activity; inhibitor): 5.33 µM
